The source of these data is ChEMBL document CHEMBL2434917, “Synthesis and anticancer activity of some novel 2-phenazinamine derivatives” (Eur J Med Chem, 2013).

The structures appear in SMILES notation.

The subject of one assay is MGC-803. The assay can be described thus: Cytotoxicity against human MGC803 cells after 48 hrs by MTT assay. The format is functional, cell-based. The settings on record: MGC-803, 48 h. The method, boiled down: (§1)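 Cells were kept in RPMI-1640 with 10% FBS, streptomycin and penicillin at 37 °C under 5% CO2. They were seeded at 5000/well and left 24 h, then exposed 48 h to compound (DMSO stock diluted in medium, DMSO ≤0.2%) at final 0.16, 0.63, 2.5, 10, 40 and 160 μM. MTT was added (10% v/v of 5 mg/ml) for 4 h, formazan was dissolved in DMSO and A490 read. IC50 came from the viability-versus-dose plot against control, with three repeats.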

Assay [1] relates to HepG2. The assay can be described thus: Cytotoxicity against human HepG2 cells after 48 hrs by MTT assay. Conditions: HepG2, 48 h. It counts as functional, cell-based. The method, boiled down:
as §1
(Tetrazolium dyes change colour on reduction, which living cells bring about.)

Assay [2] relates to K562. Briefly: Ratio of cisplatin IC50 to compound IC50 for human K562 cells. It counts as functional.
The subject of assay [3] is HepG2. The assay can be described thus: Ratio of cisplatin IC50 to compound IC50 for human HepG2 cells. It counts as functional.
The next assay has as its system HCT-116. The assay can be described thus: Cytotoxicity against human HCT116 cells after 48 hrs by MTT assay. The format is functional, cell-based. The settings on record: HCT-116, 48 h. The method, boiled down: as §1
The subject of assay [4] is MCF7. The assay can be described thus: Cytotoxicity against human MCF7 cells after 48 hrs by MTT assay. The format is functional, cell-based. Conditions: MCF7, 48 h. The method, boiled down:
as §1

The test system of assay [5] is K562. Briefly: Cytotoxicity against human K562 cells after 48 hrs by MTT assay. It counts as functional, cell-based. Conditions: K562, 48 h. The method, boiled down:
as §1

The test system of assay [6] is HepG2. The assay can be described thus: Induction apoptosis in human HepG2 cells assessed as apoptotic cells level at 50 uM after 24 hrs using Annexin V-FITC and propidium iodide staining by flow cytometry analysis (reference value: 8.3%). It counts as functional. (In flow cytometry, cells or beads pass a laser one at a time.)
For a further assay, the system named is HEK-293T. The assay can be described thus: Cytotoxicity against human 293T cells after 48 hrs by MTT assay. The format is cell-based. An outline of the steps: as §1
The test system of assay [7] is HepG2. Briefly: Induction apoptosis in human HepG2 cells assessed as late apoptosis or necrosis cells level at 50 uM after 24 hrs using Annexin V-FITC and propidium iodide staining by flow cytometry analysis (reference value: 5.7%). It counts as functional.
Assay [8] deals with MCF7. The assay can be described thus: Ratio of cisplatin IC50 to compound IC50 for human MCF7 cells. The format is functional.

As for `O=C(Nc1ccc2nc3ccccc3nc2c1)c1ccccc1Cl`, the IC50 in the assay on MGC-803 is above 160 µM; in the assay with HepG2 [1] it was 16.5 µM; in the assay on HCT-116 it was 91.9 µM; with MCF7 [4] it was above 160 µM; in the assay with K562 [5] it was 33.4 µM; with HEK-293T, above 160 µM. Moreover, the figures for the “Ratio IC50” value with K562 [2] and in the assay with HepG2 [3] were 1.7 and 1.1, respectively. The Activity with HepG2 [6] is 36.1%; in the assay on HepG2 [7] it was 20.5%.
For the molecule `CCOC(=O)Nc1ccc2nc3ccccc3nc2c1`, the 50% inhibitory concentration (IC50) is above 160 µM with MGC-803; 15.2 µM in the assay on HepG2 [1]; above 160 µM with HCT-116; 46.1 µM in the assay with MCF7 [4]; above 160 µM in the assay with K562 [5]; above 160 µM with HEK-293T. In addition, the “Ratio IC50” value in the assay with HepG2 [3] is 1.2.
On to `O=C(Nc1ccc2nc3ccccc3nc2c1)c1cccs1`, for which the half-maximal inhibitory concentration (IC50) in the assay with MGC-803 is above 160 µM; with HepG2 [1], above 160 µM; in the assay with HCT-116 it was 68.1 µM; in the assay with MCF7 [4], above 160 µM; with K562 [5], above 160 µM; in the assay on HEK-293T it was above 160 µM.
In the case of `Cc1ccccc1C(=O)Nc1ccc2nc3ccccc3nc2c1`, the IC50 in the assay on MGC-803 is 27.2 µM; in the assay with HepG2 [1], above 160 µM; with HCT-116 it was above 160 µM; in the assay on MCF7 [4], 11.6 µM; in the assay on K562 [5], above 160 µM; in the assay with HEK-293T, above 160 µM. The “Ratio IC50” value in the assay on MCF7 [8] is recorded as 2.4.
`O=C(Nc1ccc2nc3ccccc3nc2c1)c1cccc2ccccc12`: the 50% inhibitory concentration (IC50) is 87.9 µM in the assay on MGC-803; 44.2 µM in the assay with HepG2 [1]; 131 µM in the assay on HCT-116; 30.1 µM in the assay with MCF7 [4]; 61.2 µM with K562 [5]; above 160 µM with HEK-293T.
In the case of `O=C(Nc1ccc2nc3ccccc3nc2c1)c1cccc(Cl)c1`, the IC50 in the assay on MGC-803, in the assay with HepG2 [1], with HCT-116, in the assay on MCF7 [4], in the assay with K562 [5] and with HEK-293T was above 160 µM each time.
For `CCCC(=O)Nc1ccc2nc3ccccc3nc2c1`, the concentration for half-maximal inhibition (IC50) in the assay with MGC-803 is 43.5 µM; in the assay on HepG2 [1], above 160 µM; in the assay on HCT-116, 62.3 µM; with MCF7 [4], 68.8 µM; in the assay on K562 [5], above 160 µM; in the assay with HEK-293T it was 110 µM.
Regarding `O=C(Nc1ccc2nc3ccccc3nc2c1)c1ccccc1`, the IC50 with MGC-803 was above 160 µM; in the assay on HepG2 [1], above 160 µM; in the assay with HCT-116, 28.2 µM; in the assay with MCF7 [4], above 160 µM; with K562 [5], above 160 µM; with HEK-293T, above 160 µM.
With `O=C(Cc1ccccc1)Nc1ccc2nc3ccccc3nc2c1`, the IC50 with MGC-803, in the assay on HepG2 [1], in the assay on HCT-116, in the assay on MCF7 [4], with K562 [5] and in the assay on HEK-293T was above 160 µM throughout.
Consider `CC(=O)Nc1ccc2nc3ccccc3nc2c1`, for which the half-maximal inhibitory concentration (IC50) with MGC-803 is 93.1 µM; with HepG2 [1] it was above 160 µM; with HCT-116, above 160 µM; in the assay on MCF7 [4] it was 82.6 µM; with K562 [5] it was 49.2 µM; in the assay on HEK-293T, above 160 µM. For the same molecule, the “Ratio IC50” value with K562 [2] was 1.1.
Take `Cc1cccc(C(=O)Nc2ccc3nc4ccccc4nc3c2)c1`: the IC50 was 89 µM with MGC-803; 16.7 µM in the assay on HepG2 [1]; above 160 µM with HCT-116; above 160 µM in the assay on MCF7 [4]; above 160 µM in the assay with K562 [5]; 56.2 µM in the assay with HEK-293T. In the assay on HepG2 [3], the “Ratio IC50” value is on record as 1.1.
On to `CCC(=O)Nc1ccc2nc3ccccc3nc2c1`, for which the IC50 was 63.9 µM in the assay with MGC-803; above 160 µM with HepG2 [1]; 18.9 µM with HCT-116; 40.7 µM with MCF7 [4]; 57.7 µM in the assay with K562 [5]; above 160 µM with HEK-293T.
`O=C(Cc1cccs1)Nc1ccc2nc3ccccc3nc2c1`: the IC50 with HepG2 [1] is above 160 µM; in the assay with HCT-116 it was 95.6 µM; with MCF7 [4], above 160 µM; in the assay on HEK-293T, above 160 µM.
Consider `O=C(Nc1ccc2nc3ccccc3nc2c1)C1CCCCC1`, for which the IC50 in the assay with MGC-803 was 67.1 µM; in the assay with HepG2 [1], above 160 µM; in the assay with HCT-116 it was above 160 µM; with MCF7 [4], 137 µM; in the assay with K562 [5] it was 78.9 µM; in the assay on HEK-293T it was above 160 µM.
For `COc1ccc(C(=O)Nc2ccc3nc4ccccc4nc3c2)cc1`, the IC50 is 50.1 µM in the assay on MGC-803; above 160 µM with HepG2 [1]; above 160 µM with HCT-116; above 160 µM with MCF7 [4]; above 160 µM in the assay with K562 [5]; above 160 µM with HEK-293T.
With `O=C(CCC1CCCC1)Nc1ccc2nc3ccccc3nc2c1`, the IC50 was 122 µM with MGC-803; above 160 µM in the assay with HepG2 [1]; above 160 µM in the assay with HCT-116; above 160 µM in the assay on MCF7 [4]; 157 µM in the assay on K562 [5]; above 160 µM with HEK-293T.
For `CN(C)C(=O)Nc1ccc2nc3ccccc3nc2c1`, the half-maximal inhibitory concentration (IC50) in the assay on HepG2 [1] is above 160 µM; in the assay with HCT-116, 144 µM; with MCF7 [4], 35.1 µM; in the assay on HEK-293T, above 160 µM.
For `Cc1ccc(C(=O)Nc2ccc3nc4ccccc4nc3c2)cc1`, the IC50 in the assay on MGC-803, in the assay on HepG2 [1], with HCT-116, with MCF7 [4], in the assay with K562 [5] and in the assay with HEK-293T was above 160 µM throughout.
Turning to `O=S(=O)(Nc1ccc2nc3ccccc3nc2c1)c1ccccc1`, the IC50 in the assay with MGC-803, in the assay on HepG2 [1], in the assay with HCT-116, in the assay on MCF7 [4], with K562 [5] and with HEK-293T was above 160 µM in each case.
Consider `O=C(Nc1ccc2nc3ccccc3nc2c1)c1ccco1`, for which the IC50 with HepG2 [1] is 52.2 µM; with HCT-116 it was 86.6 µM; with MCF7 [4], 28.8 µM; with HEK-293T, above 160 µM.
For `O=C(CCCl)Nc1ccc2nc3ccccc3nc2c1`, the IC50 is 59.5 µM in the assay with MGC-803; above 160 µM in the assay on HepG2 [1]; 141 µM in the assay on HCT-116; 37.6 µM in the assay with MCF7 [4]; 74.5 µM in the assay on K562 [5]; above 160 µM in the assay on HEK-293T.

By IC50 is commonly meant the midpoint of a concentration-inhibition curve.
